# In PMC4186687 (Molecular Pharmaceutics, 2014):
# How the values were obtained:
# SK-OV-3 cells [1] = assay: Flow cytometry uptake with endocytic inhibitors; format: cell-based, human; conditions: F′-PEpYLGLD:[W5R4C]–SeNPs 1:10, SK-OV-3, 2 h, 37 °C, n = 3
# SK-OV-3 cells [2] = assay: Confocal microscopy on live cells; format: cell-based, human; conditions: F′-PEpYLGLD 5 μM with or without [W5R4C]–SeNPs 50 μM, SK-OV-3, 2 h, 37 °C
# In short: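 SK-OV-3 cells, maintained in EMEM with 10% FBS and 1% penicillin–streptomycin at 37 °C under 5% CO2, were grown overnight on coverslips (1 × 10^5 cells per well). Fluorescein-labelled peptide (5 μM), alone or with peptide-capped selenium nanoparticles (50 μM), was added in opti-MEM for 2 h at 37 °C. Slides were washed and nuclei were DAPI-stained. Fluorescence intensity was compared with probe alone, in triplicate.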
Compound,effect on uptake of F′-PEpYLGLD loaded [W5R4C]–SeNPs (in words) (SK-OV-3 cells [1]),further results
[N-]=[N+]=[N-].[Na+] [sodium azide],did not alter,
"CCN(c1nc(N)c(C(=O)N=C(N)N)nc1Cl)C(C)C [EIA, 5-(N-ethyl-N-isopropyl)-amiloride]",,inhibition of uptake of F′-PEpYLGLD loaded [W5R4C]–SeNPs (SK-OV-3 cells [1]): 40%
F′-PEpYLGLD,,intracellular fluorescence of F′-PEpYLGLD (confocal microscopy) (SK-OV-3 cells [2]): No green fluorescence
C[C@@H]1[C@H](O)[C@@H](C)/C=C/C=C/CC/C=C/C=C/C=C/C=C/C(O[C@H]2O[C@H](C)[C@@H](O)[C@H](N)[C@@H]2O)CC2O[C@](O)(CC(O)C(O)CCC(O)CC(O)CC(O)CC(=O)O[C@H]1C)CC(O)C2C(=O)O (stereo partly shown) [nystatin],,inhibition of uptake of F′-PEpYLGLD loaded [W5R4C]–SeNPs (SK-OV-3 cells [1]): 52%
methyl-β-cyclodextrin,did not significantly decrease,
CCN(CC)CCCC(C)Nc1ccnc2cc(Cl)ccc12 (stereo not shown) [chloroquine],did not significantly decrease,
CN(C)CCCN1c2ccccc2Sc2ccc(Cl)cc21 [chlorpromazine],did not significantly decrease,
